Assay results reported in ChEMBL document CHEMBL1134472, “Synthesis and NMR-driven conformational analysis of taxol analogues conformationally constrained on the C13 side chain” (2001).
Calls of active or inactive are those of the source. The calls are words filed in the database; no cut-off is given here.

Key:
MCF7 = assay: Cytotoxicity against MCF-7 cells with reference to taxol; format: functional; conditions: Homo sapiens
Method in brief: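 Result is the test compound's ED50 in MCF7 cells divided by the paclitaxel ED50 from the same cytotoxicity assay.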

[1] = target: Tubulin alpha chain (Sus scrofa) (UniProt P02550); assay: Tubulin binding with reference to taxol was determined by tubulin assembly assay
Tubulin alpha chain (Sus scrofa), sequence (P02550 whole entry, looked up): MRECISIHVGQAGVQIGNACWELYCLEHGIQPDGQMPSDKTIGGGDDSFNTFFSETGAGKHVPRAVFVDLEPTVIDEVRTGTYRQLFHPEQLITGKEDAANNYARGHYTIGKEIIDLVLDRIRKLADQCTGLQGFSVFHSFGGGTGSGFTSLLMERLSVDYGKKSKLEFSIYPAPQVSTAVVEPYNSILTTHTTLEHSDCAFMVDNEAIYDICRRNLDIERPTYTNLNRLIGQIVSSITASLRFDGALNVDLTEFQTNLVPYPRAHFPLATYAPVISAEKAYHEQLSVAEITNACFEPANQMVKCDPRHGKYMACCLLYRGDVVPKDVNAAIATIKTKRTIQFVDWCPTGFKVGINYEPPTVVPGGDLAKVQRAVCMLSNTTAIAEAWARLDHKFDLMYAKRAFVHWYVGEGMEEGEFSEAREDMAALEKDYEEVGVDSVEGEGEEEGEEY
Method in brief: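 Activity is the ED50 in a tubulin assembly assay, given as a ratio to the paclitaxel ED50 from the same assay.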

ED50/ED50(Taxol) (dimensionless ratio) [1]	ED50 [1]	Compound	ED50/ED50(Taxol) (MCF7) [dimensionless ratio]
42	–	CC(=O)O[C@H]1C(=O)[C@@]2(C)[C@H]([C@H](OC(=O)c3ccccc3)[C@]3(O)CC(OC(=O)[C@@]4(O)CCc5ccccc5[C@@H]4NC(=O)c4ccccc4)C(C)=C1C3(C)C)[C@]1(OC(C)=O)CO[C@@H]1C[C@@H]2O (stereo not given in full)	333
4	–	CC(=O)O[C@H]1C(=O)[C@@]2(C)[C@H]([C@H](OC(=O)c3ccccc3)[C@]3(O)CC(OC(=O)[C@@]4(O)Cc5ccccc5[C@@H]4NC(=O)c4ccccc4)C(C)=C1C3(C)C)[C@]1(OC(C)=O)CO[C@@H]1C[C@@H]2O (stereo not given in full)	9

Further lines, the compound ahead of its results:

Compound	ED50/ED50(Taxol) (dimensionless ratio) [1]	ED50 [1]	ED50/ED50(Taxol) (MCF7) [dimensionless ratio]
CC(=O)O[C@@]12CO[C@@H]1C[C@H](O)[C@@]1(C)C(=O)[C@H](O)C3=C(C)C(OC(=O)[C@@]4(O)CCc5ccccc5[C@@H]4NC(=O)OC(C)(C)C)C[C@@](O)([C@@H](OC(=O)c4ccccc4)[C@H]21)C3(C)C (stereo not given in full)	30	–	239
CC(=O)O[C@H]1C(=O)[C@@]2(C)[C@H]([C@H](OC(=O)c3ccccc3)[C@]3(O)C[C@H](OC(=O)[C@H](O)[C@@H](NC(=O)c4ccccc4)c4ccccc4)C(C)=C1C3(C)C)[C@]1(OC(C)=O)CO[C@@H]1C[C@@H]2O [PACLITAXEL]	–	–	4
CC(=O)O[C@H]1C(=O)[C@@]2(C)[C@H]([C@H](OC(=O)c3ccccc3)[C@]3(O)CC(OC(=O)[C@]4(O)Cc5ccccc5[C@@H]4NC(=O)c4ccccc4)C(C)=C1C3(C)C)[C@]1(OC(C)=O)CO[C@@H]1C[C@@H]2O (stereo not given in full)	–	inactive	1600
CC(=O)O[C@@]12CO[C@@H]1C[C@H](O)[C@@]1(C)C(=O)[C@H](O)C3=C(C)C(OC(=O)[C@@]4(O)Cc5ccccc5[C@@H]4NC(=O)OC(C)(C)C)C[C@@](O)([C@@H](OC(=O)c4ccccc4)[C@H]21)C3(C)C (stereo not given in full)	7	–	–
